Key:
Type in all cases: functional
[1] = system: L5178Y; assay: Cytotoxicity against mouse L5178Y cells by MTT assay
How it was run: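 MTT viability assay on L5178Y mouse lymphoma cells, compared with untreated controls. Negative controls were media containing 0.1% ethylene glycol monomethyl ether/DMSO. Three independent experiments, each in triplicate.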

[2] = system: Pseudomonas aeruginosa; assay: Antibacterial activity against Pseudomonas aeruginosa ATCC 27853 after 24 hrs by CLSI method; conditions: ATCC 27853, 24 h
How it was run: (§1)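 Broth microdilution in 96-well plates, using a medium of 1.75% w/v acid digest of casein and 0.15% w/v starch. Compounds came from a 10 mg/mL DMSO stock. Serial 2-fold dilutions started at 64 μg/mL, with DMSO diluted along with the compounds (0.64% final at the top concentration). Plates were incubated 24 h at 37 °C and read by visual inspection. Moxifloxacin and rifampicin were the positive controls.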

[3] = system: Acinetobacter baumannii; assay: Antibacterial activity against Acinetobacter baumannii BAA1605 after 24 hrs by CLSI method; conditions: BAA1605, 24 h; how it was run: as §1
[4] = system: Acinetobacter baumannii; assay: Antibacterial activity against Acinetobacter baumannii BAA747 after 24 hrs by CLSI method; conditions: BAA747, 24 h; how it was run: as §1
[5] = system: Escherichia coli; assay: Antibacterial activity against Escherichia coli ATCC 25922 after 24 hrs by CLSI method; conditions: ATCC 25922, 24 h; how it was run: as §1
[6] = system: Klebsiella pneumoniae; assay: Antibacterial activity against Klebsiella pneumoniae ATCC 13883 after 24 hrs by CLSI method; conditions: ATCC 13883, 24 h; how it was run: as §1
[7] = system: Staphylococcus aureus; assay: Antibacterial activity against Staphylococcus aureus ATCC 29213 after 24 hrs by CLSI method; conditions: ATCC 29213, 24 h; how it was run: as §1
[8] = system: Staphylococcus aureus; assay: Antibacterial activity against Staphylococcus aureus ATCC 700699 after 24 hrs by CLSI method; conditions: ATCC 700699, 24 h; how it was run: as §1

MIC [2] [µM] | MIC [3] [µM] | MIC [4] [µM] | MIC [5] [µM] | MIC [6] [µM] | MIC [7] [µM] | MIC [8] [µM] | Structure (SMILES) | MIC [1] [µM]
> 100 | > 100 | > 100 | > 100 | > 100 | > 100 | > 100 | CCC(C)[C@@H](C(=O)O)n1c(C)cc2c3c(c(C)c(O)c2c1=O)OC[C@H](C(C)(C)O)C3 (stereo partly specified) | > 20
> 100 | > 100 | > 100 | > 100 | > 100 | > 100 | > 100 | Cc1c2c(c3cc(C)n([C@@H](CC(C)C)C(=O)O)c(=O)c3c1O)C[C@@H](C(C)(C)O)CO2 | > 20

Reference: ChEMBL document CHEMBL4265995, “Chaetolines A and B, Pyrano[3,2- f]isoquinoline Alkaloids from Cultivation of Chaetomium sp. in the Presence of Autoclaved Pseudomonas aeruginosa” (2018)
